Results pooled from the literature.
Compare with care: the assays were run in different laboratories.
Observed: microbial growth

| SMILES | organism | test | test system | conditions | MIC |
| --- | --- | --- | --- | --- | --- |
| Clc1ccccc1C(c1ccccc1)(c1ccccc1)n1ccnc1 | Saccharomyces cerevisiae | – | – | – | 20 to 25 µM |
| O=C(O)COc1ccc(Oc2ccc(-c3noc(-c4ccc(O)cc4)n3)cc2)cc1 | Clostridioides difficile | broth dilution | – | 48 h | 50 µg/mL |
| Cc1ccc(C)n1-c1ccc(-c2nnc(-c3c(Cl)cccc3Cl)[nH]2)cc1 | Saccharomyces cerevisiae | broth dilution | ATCC9763 | – | 2 µg/mL |
| CC[C@@H]([C@H](C)O)n1ncn(-c2ccc(N3CCN(c4ccc(OC[C@@H]5CO[C@@](Cn6cncn6)(c6ccc(F)cc6F)C5)cc4)CC3)cc2)c1=O | Saccharomyces cerevisiae | – | BY4743 | 72 h | < 0.3 µM |
| Cl.Oc1ccc(-c2nc(-c3ccc(Oc4ccc5c(c4)CNCC5)cc3)no2)cc1 | Clostridioides difficile | broth dilution | – | 48 h | 4 µg/mL |
| CC(C)(C)C(=O)C(Oc1ccc(Cl)cc1)n1ccnc1 (centres unmarked) | Saccharomyces cerevisiae | – | – | – | 20 to 25 µM |
| O=C(O)COc1cccc(Oc2ccc(-c3noc(-c4ccc(O)cc4)n3)cc2)c1 | Clostridioides difficile | broth dilution | – | 48 h | 50 µg/mL |
| Oc1c(F)cc(-c2nc(-c3ccc(Oc4ccc(C(F)(F)F)cc4)cc3)no2)cc1F | Clostridioides difficile | broth dilution | ATCC43255 | 48 h | 2 to 4 µg/mL |
| Cc1cc(C)n(C(=O)c2ccc(-n3c(C)ccc3C)cc2)n1 | Saccharomyces cerevisiae | broth dilution | ATCC9763 | – | > 500 µg/mL |
| Oc1ccc(-c2nc(-c3ccc(Oc4ccccc4)cc3)no2)cc1 | Clostridioides difficile | broth dilution | – | 48 h | 6 µg/mL |
| Cc1ccc(C)n1-c1ccc(-c2nnc(S)s2)cc1 | Saccharomyces cerevisiae | broth dilution | ATCC9763 | – | 62.5 µg/mL |
| Oc1ccc(-c2nc(-c3ccc(Oc4ccc(I)cc4)cc3)no2)cc1 | Clostridioides difficile | broth dilution | ATCC43255 | 48 h | 8 to 128 µg/mL |
| C[C@@H]1[C@H](O)[C@@H](C)/C=C/C=C/C=C/C=C/C=C/C=C/C=C/[C@H](O[C@@H]2O[C@H](C)[C@@H](O)[C@H](N)[C@@H]2O)C[C@@H]2O[C@](O)(C[C@@H](O)C[C@@H](O)[C@H](O)CC[C@@H](O)C[C@@H](O)CC(=O)O[C@H]1C)C[C@H](O)[C@H]2C(=O)O | Saccharomyces cerevisiae | – | – | – | 0.5 µg/mL |
| Cc1ccc(C)n1-c1ccc(C(=O)NNC=O)cc1 | Saccharomyces cerevisiae | broth dilution | ATCC9763 | – | 250 µg/mL |
| CC(CN)c1ccc(Oc2ccc(-c3noc(-c4ccc(O)cc4)n3)cc2)cc1.Cl (racemic) | Clostridioides difficile | broth dilution | – | 48 h | 16 µg/mL |
| Cc1ccc(C)n1-c1ccc(-c2nnc(-c3ccccc3Cl)[nH]2)cc1 | Saccharomyces cerevisiae | broth dilution | ATCC9763 | – | 8 µg/mL |
| CC1(C)S[C@@H]2[C@H](NC(=O)[C@H](N)c3ccccc3)C(=O)N2[C@H]1C(=O)O | Shigella sonnei | broth dilution | ATCC25931 | – | 4 µg/mL |
